{"source": "paper PMC4655421", "about": "(ACS Chemical Biology, 2015)", "key": {"Rho-MatB [1]": {"target": "T1, Rho-MatB (Rhodopseudomonas palustris, UniProt Q6ND88, C106A/K488A/Q457C/R286C)", "T1 sequence (Q6ND88 1-503 C106A/R286C/Q457C/K488A)": "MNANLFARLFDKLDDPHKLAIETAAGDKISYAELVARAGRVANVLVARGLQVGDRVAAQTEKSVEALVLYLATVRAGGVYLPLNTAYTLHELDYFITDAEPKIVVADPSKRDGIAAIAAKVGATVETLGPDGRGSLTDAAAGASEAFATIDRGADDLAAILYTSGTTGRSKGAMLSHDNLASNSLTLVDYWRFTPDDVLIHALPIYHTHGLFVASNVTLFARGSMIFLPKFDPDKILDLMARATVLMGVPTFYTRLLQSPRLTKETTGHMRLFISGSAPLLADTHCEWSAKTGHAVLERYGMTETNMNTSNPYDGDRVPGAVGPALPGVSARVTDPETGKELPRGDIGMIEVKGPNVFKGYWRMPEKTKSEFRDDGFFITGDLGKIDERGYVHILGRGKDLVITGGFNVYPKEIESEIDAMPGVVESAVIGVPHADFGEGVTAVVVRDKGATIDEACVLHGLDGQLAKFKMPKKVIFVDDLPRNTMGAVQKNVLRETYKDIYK", "assay": "ATP titration of Rho-MatB in the presence of other nucleotides", "format": "binding", "settings": "for fluorescence ratio of ATP titration: 1 μM Rho-MatB titrated with ATP in presence of 100 μM of the named nucleotide", "procedure,_shortened": "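ATP was titrated into 1 μM labelled sensor, alone or with 100 μM ADP, dATP, ATPγS or AMP-PNP. Buffer was Hepes pH 7.0 / NaCl / MgCl2 / BSA, with excitation at 553 nm and emission at 571 nm. Dilution-corrected data were fitted to a quadratic binding equation to give the apparent Kd for ATP and the fluorescence ratio.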"}, "Rho-MatB [2]": {"target": "T1, Rho-MatB", "assay": "Fluorescence of Rho-MatB with various ligands", "format": "binding", "settings": "in words"}, "Rho-MatB [3]": {"target": "T1, Rho-MatB", "assay": "Stopped-flow association and dissociation kinetics of Rho-MatB and ATP", "format": "binding", "settings": "25 °C", "procedure,_shortened": "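Stopped-flow fluorescence at 25 °C in Hepes pH 7.0, NaCl, MgCl2, BSA buffer. In one format, a range of sensor concentrations in 10-fold excess over ATP gave single-exponential traces, with at least three traces averaged at 1.3 and 2.5 μM. In the other, 0.25 μM sensor was mixed with excess ATP, giving biphasic traces. kobs (fast phase) was plotted against the excess reactant; linear-regression slope gave association and intercept gave dissociation.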"}, "ATeam": {"tested_on": "ATeam", "settings": "ATeam biosensor; cited from earlier work"}, "Rho-MatB [4]": {"target": "T1, Rho-MatB", "assay": "Fluorescence titration of nucleotides to Rho-MatB", "format": "binding"}, "RpMatB K488A": {"target": "RpMatB K488A", "settings": "read-out: Kd for ATP; unlabeled RpMatB K488A; cited from earlier work"}, "pyruvate kinase": {"target": "pyruvate kinase (Oryctolagus cuniculus, UniProt P11974)", "sequence (P11974 whole entry)": "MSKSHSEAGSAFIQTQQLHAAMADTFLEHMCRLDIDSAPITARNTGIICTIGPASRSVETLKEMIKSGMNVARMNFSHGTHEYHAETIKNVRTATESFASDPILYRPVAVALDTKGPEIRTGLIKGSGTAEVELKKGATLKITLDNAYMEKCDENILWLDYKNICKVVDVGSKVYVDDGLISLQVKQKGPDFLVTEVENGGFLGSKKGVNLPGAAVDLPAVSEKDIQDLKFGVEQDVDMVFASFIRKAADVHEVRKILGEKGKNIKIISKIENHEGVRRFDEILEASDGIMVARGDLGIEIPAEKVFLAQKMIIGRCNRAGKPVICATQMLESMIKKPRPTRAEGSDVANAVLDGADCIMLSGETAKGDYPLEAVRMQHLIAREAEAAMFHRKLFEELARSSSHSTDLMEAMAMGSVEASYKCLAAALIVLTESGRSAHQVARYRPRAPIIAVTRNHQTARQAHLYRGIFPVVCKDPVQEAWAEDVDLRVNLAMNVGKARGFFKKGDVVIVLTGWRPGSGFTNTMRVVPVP", "assay": "Steady-state ATP production by pyruvate kinase monitored by Rho-MatB", "format": "biochemical, rabbit"}, "[5]": {"settings": "0.25 μM Rho-MatB, ATP in large excess"}, "[6]": {"settings": "Rho-MatB in 10-fold excess over ATP"}}, "note": "Several values for one entry are separate records, joined by “and”; a condition that tells them apart may be missing. Equal entries are not always repeated."}
{"smiles": "Nc1ncnc2c1ncn2[C@@H]1O[C@H](COP(=O)(O)OP(=O)(O)O)[C@@H](O)[C@H]1O", "note": "[ADP]", "values": [{"measurement": "fluorescence ratio of ATP titration", "setting": "Rho-MatB [1]", "value": 3.0}]}
{"smiles": "Nc1nc2c(ncn2[C@@H]2O[C@H](COP(=O)(O)OP(=O)(O)O)[C@@H](O)[C@H]2O)c(=O)[nH]1", "note": "[GDP]", "values": [{"measurement": "effect on the fluorescence of Rho-MatB", "setting": "Rho-MatB [2]", "value": "did not significantly affect the fluorescence"}]}
{"smiles": "CC(C)(COP(=O)(O)OP(=O)(O)OC[C@H]1O[C@@H](n2cnc3c(N)ncnc32)[C@H](O)[C@@H]1OP(=O)(O)O)[C@@H](O)C(=O)NCCC(=O)NCCS", "note": "[coenzyme A]", "values": [{"measurement": "effect on the MgATP-induced fluorescence increase", "setting": "Rho-MatB [2]", "value": "did not inhibit"}, {"measurement": "effect on the fluorescence of Rho-MatB", "setting": "Rho-MatB [2]", "value": "no effect"}]}
{"smiles": "Nc1ncnc2c1ncn2[C@@H]1O[C@H](COP(=O)(O)O)[C@@H](O)[C@H]1O", "note": "[AMP]", "values": [{"measurement": "effect on the fluorescence of Rho-MatB", "setting": "Rho-MatB [2]", "value": "did not significantly affect the fluorescence"}]}
{"smiles": "Nc1ncnc2c1ncn2[C@H]1C[C@H](O)[C@@H](COP(=O)(O)OP(=O)(O)OP(=O)(O)O)O1", "note": "[dATP]", "values": [{"measurement": "fluorescence ratio of ATP titration", "setting": "Rho-MatB [1]", "value": 2.3}]}
{"smiles": "Nc1nc2c(ncn2[C@@H]2O[C@H](COP(=O)(O)OP(=O)(O)OP(=O)(O)O)[C@@H](O)[C@H]2O)c(=O)[nH]1", "note": "[GTP]", "values": [{"measurement": "effect on the fluorescence of Rho-MatB", "setting": "Rho-MatB [2]", "value": "did not significantly affect the fluorescence"}]}
{"smiles": "O=C(O)CC(=O)O", "note": "[malonate]", "values": [{"measurement": "effect on the MgATP-induced fluorescence increase", "setting": "Rho-MatB [2]", "value": "did not inhibit"}, {"measurement": "effect on the fluorescence of Rho-MatB", "setting": "Rho-MatB [2]", "value": "no effect"}]}
{"smiles": "Nc1ncnc2c1ncn2[C@@H]1O[C@H](COP(=O)(O)OP(=O)(O)NP(=O)(O)O)[C@@H](O)[C@H]1O", "note": "[AMP-PNP, adenosine 5′-(β,γ-imido)triphosphate]", "values": [{"measurement": "fluorescence ratio of ATP titration", "setting": "Rho-MatB [1]", "value": 2.4}]}
{"smiles": "Nc1ncnc2c1ncn2[C@@H]1O[C@H](COP(=O)(O)OP(=O)(O)OP(=O)(O)O)[C@@H](O)[C@H]1O", "note": "[ATP]", "values": [{"measurement": "association rate constant (fast phase)", "setting": "Rho-MatB [3]; [5]", "value": "1.83 ± 0.02 μM^–1 s^–1 and 1.8 μM^–1 s^–1"}, {"measurement": "intercept (dissociation rate constant, fast phase)", "setting": "Rho-MatB [3]; [5]", "value": "8.15 ± 0.17 s^–1 and 8.2 s^–1"}, {"measurement": "association rate constant", "setting": "Rho-MatB [3]; [6]", "value": 0.72, "unit": "μM^–1 s^–1"}, {"measurement": "intercept (dissociation rate constant)", "setting": "Rho-MatB [3]; [6]", "value": "8.0 s^–1 and 7.95 ± 0.18 s^–1"}, {"measurement": "higher affinity for ATP than ADP", "setting": "ATeam", "value": 30, "unit": "fold"}, {"measurement": "higher affinity for ATP than ADP", "setting": "Rho-MatB [4]; Rho-MatB", "value": 67, "unit": "fold"}, {"measurement": "increase in fluorescence intensity on ATP binding", "setting": "Rho-MatB [4]; excitation 553 nm, emission 575 nm, 1 μM Rho-MatB", "value": 3.7, "unit": "fold"}, {"measurement": "Kd", "setting": "RpMatB K488A", "value": 0.31, "unit": "µM"}]}
{"smiles": "C=C(OP(=O)(O)O)C(=O)O", "note": "[phosphoenolpyruvate]", "values": [{"measurement": "average specific activity", "setting": "pyruvate kinase", "value": "0.76 μM s^–1 U^–1 mL and 0.76 ± 0.02 μM s^–1 U^–1 mL"}, {"measurement": "average Vmax", "setting": "pyruvate kinase; n = 5", "value": "0.0190 ± 0.0004", "unit": "μM s^–1"}]}
{"smiles": "Nc1ncnc2c1ncn2[C@@H]1O[C@H](CO[P@](=O)(O)O[P@](=O)(O)O[P@@](=O)(O)S)[C@@H](O)[C@H]1O", "note": "[ATPγS, adenosine 5′-(γ-thio)triphosphate]", "values": [{"measurement": "fluorescence ratio of ATP titration", "setting": "Rho-MatB [1]", "value": 1.9}, {"measurement": "increase of apparent Kd for ATP", "setting": "Rho-MatB [1]; fixed concentration of the named nucleotide", "value": "~5", "unit": "fold"}, {"measurement": "Kd", "setting": "Rho-MatB [4]", "value": "16.2 ± 0.8", "unit": "µM"}]}
